In ChEMBL document CHEMBL2407075, “Sulphonamido-quinoxalines: search for anticancer agent” (Eur J Med Chem, 2013):

Assays:
[1] = test system: HOP-62; experiment: Growth inhibition of human HOP62 cells at 10 uM after 48 hrs by sulforhodamine B assay; format: functional; conditions: HOP-62, 48 h, read-out: GI
How it was run: (§1)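 NCI-60 one-dose primary screen at a single 10 µM concentration. Cells in RPMI 1640 with 5% FBS, preincubated 24 h at 37 °C, 5% CO2. Drug exposure 48 h, then TCA fixation, SRB staining and absorbance at 515 nm. Percent growth calculated against time-zero and untreated control wells, then converted to percent growth inhibition.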

[2] = test system: NCI-H322M; experiment: Growth inhibition of human NCI-H322M cells at 10 uM after 48 hrs by sulforhodamine B assay; format: functional; conditions: read-out: GI
How it was run: (§2)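 Single-dose screen at 10 µM across the NCI 60 panel. Cells in RPMI 1640 with 5% FBS and 2 mM L-glutamine, plated at 5000–40,000/well and preincubated 24 h at 37 °C, 5% CO2. Drug in DMSO, 48 h exposure. Fixed with TCA, stained with SRB, A515 read. Percent growth is taken relative to untreated control, and inhibition is 100 minus growth.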

[3] = test system: MDA-MB-435; experiment: Growth inhibition of human MDA-MB-435 cells at 10 uM after 48 hrs by sulforhodamine B assay; format: functional; conditions: MDA-MB-435, 48 h, read-out: GI; how it was run: as §2
[4] = test system: MCF7; experiment: Growth inhibition of human MCF7 cells at 10 uM after 48 hrs by sulforhodamine B assay; format: functional; conditions: MCF7, 48 h, read-out: GI; how it was run: as §2
[5] = test system: 786-0; experiment: Growth inhibition of human 786-0 cells at 10 uM after 48 hrs by sulforhodamine B assay; format: functional; conditions: 786-0, 48 h, read-out: GI
How it was run: (§3)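 Single-dose NCI-60 prescreen at 10 µM for 48 h at 37 °C and 5% CO2, using cells grown in RPMI 1640 with 5% FBS and 2 mM glutamine. Protein was measured by SRB after TCA fixation: 10% final for adherent lines, 16% for suspension lines. Absorbance was read at 515 nm. Percent growth inhibition was obtained by subtracting percent growth from 100.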

[6] = Growth inhibition of human NCI-ADR-RES cells at 10 uM after 48 hrs by sulforhodamine B assay; format: functional; conditions: read-out: GI; how it was run: as §2
[7] = test system: NCI-H226; experiment: Growth inhibition of human NCI-H226 cells at 10 uM after 48 hrs by sulforhodamine B assay; format: functional; conditions: NCI-H226, 48 h, read-out: GI; how it was run: as §2
[8] = test system: SK-MEL-5; experiment: Growth inhibition of human SK-MEL-5 cells at 10 uM after 48 hrs by sulforhodamine B assay; format: functional; conditions: SK-MEL-5, 48 h, read-out: GI; how it was run: as §2
[9] = Growth inhibition of human Hs 578T cells at 10 uM after 48 hrs by sulforhodamine B assay; format: functional; conditions: read-out: GI; how it was run: as §1
[10] = test system: IGROV-1; experiment: Growth inhibition of human IGROV1 cells at 10 uM after 48 hrs by sulforhodamine B assay; format: functional; conditions: IGROV-1, 48 h, read-out: GI; how it was run: as §2
[11] = test system: KM12; experiment: Growth inhibition of human KM12 cells at 10 uM after 48 hrs by sulforhodamine B assay; format: functional; conditions: KM12, 48 h, read-out: GI; how it was run: as §2
[12] = Oral bioavailability in human; format: ADME, organism-based; conditions: in silico prediction
[13] = test system: SW-620; experiment: Growth inhibition of human SW620 cells at 10 uM after 48 hrs by sulforhodamine B assay; format: functional; conditions: SW-620, 48 h, read-out: GI; how it was run: as §2
[14] = test system: NCI-H23; experiment: Growth inhibition of human NCI-H23 cells at 10 uM after 48 hrs by sulforhodamine B assay; format: functional; conditions: NCI-H23, 48 h, read-out: GI; how it was run: as §2
[15] = test system: LOX IMVI; experiment: Growth inhibition of human LOXIMVI cells at 10 uM after 48 hrs by sulforhodamine B assay; format: functional; conditions: read-out: GI; how it was run: as §2
[16] = test system: BT-549; experiment: Growth inhibition of human BT549 cells at 10 uM after 48 hrs by sulforhodamine B assay; format: functional; conditions: BT-549, 48 h, read-out: GI; how it was run: as §3
[17] = test system: HL-60(TB); experiment: Growth inhibition of human HL-60(TB) cells at 10 uM after 48 hrs by sulforhodamine B assay; format: functional; conditions: HL-60, 48 h, read-out: GI
How it was run: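 Single-dose NCI-60 primary screen at 10 µM, 48 h exposure, SRB read-out. Growth percentage of treated versus untreated cells was recorded and given as percent inhibition by subtraction.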

[18] = test system: SNB-75; experiment: Growth inhibition of human SNB75 cells at 10 uM after 48 hrs by sulforhodamine B assay; format: functional; conditions: SNB-75, 48 h, read-out: GI; how it was run: as §2
[19] = test system: MOLT-4; experiment: Growth inhibition of human MOLT4 cells at 10 uM after 48 hrs by sulforhodamine B assay; format: functional; conditions: MOLT-4, 48 h, read-out: GI; how it was run: as §2
[20] = test system: T47D; experiment: Growth inhibition of human T47D cells at 10 uM after 48 hrs by sulforhodamine B assay; format: functional; conditions: read-out: GI; how it was run: as §2
[21] = test system: DU-145; experiment: Growth inhibition of human DU145 cells at 10 uM after 48 hrs by sulforhodamine B assay; format: functional; conditions: DU-145, 48 h, read-out: GI; how it was run: as §3
[22] = test system: SF-268; experiment: Growth inhibition of human SF268 cells at 10 uM after 48 hrs by sulforhodamine B assay; format: functional; conditions: SF-268, 48 h, read-out: GI; how it was run: as §2
[23] = test system: SK-MEL-28; experiment: Growth inhibition of human SK-MEL-28 cells at 10 uM after 48 hrs by sulforhodamine B assay; format: functional; conditions: SK-MEL-28, 48 h, read-out: GI; how it was run: as §2
[24] = test system: HCT-116; experiment: Growth inhibition of human HCT116 cells at 10 uM after 48 hrs by sulforhodamine B assay; format: functional; conditions: HCT-116, 48 h, read-out: GI; how it was run: as §1
[25] = test system: K562; experiment: Growth inhibition of human K562 cells at 10 uM after 48 hrs by sulforhodamine B assay; format: functional; conditions: K562, 48 h, read-out: GI; how it was run: as §2
[26] = Growth inhibition of human EKVX cells at 10 uM after 48 hrs by sulforhodamine B assay; format: functional; conditions: read-out: GI; how it was run: as §1
[27] = test system: A549; experiment: Growth inhibition of human A549/ATCC cells at 10 uM after 48 hrs by sulforhodamine B assay; format: functional; conditions: A549, 48 h, read-out: GI; how it was run: as §3
[28] = test system: CAKI-1; experiment: Growth inhibition of human CAKI-1 cells at 10 uM after 48 hrs by sulforhodamine B assay; format: functional; conditions: CAKI-1, 48 h, read-out: GI; how it was run: as §3
[29] = Growth inhibition of human HCC2998 cells at 10 uM after 48 hrs by sulforhodamine B assay; format: functional; conditions: HCC 2998, 48 h, read-out: GI; how it was run: as §1
[30] = test system: M14; experiment: Growth inhibition of human M14 cells at 10 uM after 48 hrs by sulforhodamine B assay; format: functional; conditions: M14, 48 h, read-out: GI; how it was run: as §2
[31] = test system: HCT-15; experiment: Growth inhibition of human HCT15 cells at 10 uM after 48 hrs by sulforhodamine B assay; format: functional; conditions: HCT-15, 48 h, read-out: GI; how it was run: as §1
[32] = test system: OVCAR-8; experiment: Growth inhibition of human OVCAR8 cells at 10 uM after 48 hrs by sulforhodamine B assay; format: functional; conditions: OVCAR-8, 48 h, read-out: GI; how it was run: as §2
[33] = test system: SR; experiment: Growth inhibition of human SR cells at 10 uM after 48 hrs by sulforhodamine B assay; format: functional; conditions: read-out: GI; how it was run: as §2
[34] = test system: OVCAR-3; experiment: Growth inhibition of human OVCAR3 cells at 10 uM after 48 hrs by sulforhodamine B assay; format: functional; conditions: OVCAR-3, 48 h, read-out: GI; how it was run: as §2
[35] = test system: ACHN; experiment: Growth inhibition of human ACHN cells at 10 uM after 48 hrs by sulforhodamine B assay; format: functional; conditions: read-out: GI; how it was run: as §3

SMILES	inhibition of growth at 10 µM [1] [%]	inhibition of growth at 10 µM [2] [%]	inhibition of growth at 10 µM [3] [%]	inhibition of growth at 10 µM [4] [%]	inhibition of growth at 10 µM [5] [%]	inhibition of growth at 10 µM [6] [%]	inhibition of growth at 10 µM [7] [%]	inhibition of growth at 10 µM [8] [%]	inhibition of growth at 10 µM [9] [%]	inhibition of growth at 10 µM [10] [%]	inhibition of growth at 10 µM [11] [%]	bioavailability [12] [%]	inhibition of growth at 10 µM [13] [%]	inhibition of growth at 10 µM [14] [%]	inhibition of growth at 10 µM [15] [%]	inhibition of growth at 10 µM [16] [%]	inhibition of growth at 10 µM [17] [%]	inhibition of growth at 10 µM [18] [%]	inhibition of growth at 10 µM [19] [%]	inhibition of growth at 10 µM [20] [%]	further results
O=C(NS(=O)(=O)c1ccc2nc(-c3ccccc3)c(-c3ccccc3)nc2c1)c1ccccc1	2.87	20.9	12.9	22.9	16.5	27.5	62	48.9	17	16.5	21	100	17.4	19.6	20.5	7.67	49.4	34.7	44.9	57.5	inhibition of growth at 10 µM [21]: 6.85%; inhibition of growth at 10 µM [22]: 6.89%; inhibition of growth at 10 µM [23]: 7.63%; inhibition of growth at 10 µM [24]: 36.7%; inhibition of growth at 10 µM [25]: 45.8%; inhibition of growth at 10 µM [26]: 26.5%; inhibition of growth at 10 µM [27]: 21.1%; inhibition of growth at 10 µM [28]: 7.22%; inhibition of growth at 10 µM [29]: 15.3%; inhibition of growth at 10 µM [30]: 2.45%; inhibition of growth at 10 µM [31]: 44.9%; inhibition of growth at 10 µM [32]: 8.02%; inhibition of growth at 10 µM [33]: 71.1%; inhibition of growth at 10 µM [34]: 19.2%; inhibition of growth at 10 µM [35]: 11.8%
O=S(=O)(Nc1cccc2ccccc12)c1ccc2nc(-c3ccccc3)c(-c3ccccc3)nc2c1	2.24	22.2	20.4	23	4.34	22.6	44	48.6	24	1.78	29.9	100	26.8	21.3	32.9	32.6	71	39.9	47.8	49.4	inhibition of growth at 10 µM [21]: 10.9%; inhibition of growth at 10 µM [22]: 2.78%; inhibition of growth at 10 µM [23]: 5.98%; inhibition of growth at 10 µM [24]: 49.9%; inhibition of growth at 10 µM [25]: 49.6%; inhibition of growth at 10 µM [26]: 71.2%; inhibition of growth at 10 µM [27]: 15.3%; inhibition of growth at 10 µM [28]: 3.34%; inhibition of growth at 10 µM [29]: 4.56%; inhibition of growth at 10 µM [30]: 2.23%; inhibition of growth at 10 µM [31]: 34.3%; inhibition of growth at 10 µM [32]: 20.6%; inhibition of growth at 10 µM [33]: 81.1%; inhibition of growth at 10 µM [34]: 30.9%; inhibition of growth at 10 µM [35]: 21.9%
O=S(=O)(Nc1ccc(Cl)cc1)c1ccc2nc(-c3ccccc3)c(-c3ccccc3)nc2c1	12.8	32.8	35.6	47.7	66.9	55.2	-2.45	74	37.5	20.8	38.7	100	30.3	26.6	38.4	77.8	66.7	45.1	60.8	72.1	inhibition of growth at 10 µM [21]: 24.4%; inhibition of growth at 10 µM [22]: 14.1%; inhibition of growth at 10 µM [23]: 14.6%; inhibition of growth at 10 µM [24]: 59.6%; inhibition of growth at 10 µM [25]: 55.6%; inhibition of growth at 10 µM [26]: 57.8%; inhibition of growth at 10 µM [27]: 41.9%; inhibition of growth at 10 µM [28]: 33.9%; inhibition of growth at 10 µM [29]: 37.9%; inhibition of growth at 10 µM [30]: 31%; inhibition of growth at 10 µM [31]: 44.7%; inhibition of growth at 10 µM [32]: 34.8%; inhibition of growth at 10 µM [33]: 88.1%; inhibition of growth at 10 µM [34]: 28.8%; inhibition of growth at 10 µM [35]: 23.9%
